STAT1 act: STAT1 signaling activation | NIH 3T3 STAT1-luciferase reporter, IFN-gamma, luminescence; 100% = IFN-gamma alone, no compound | 200,000 tested, 2.6% active | activation (% of control), % at 5.5 µM;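 active means activation above the screen-wide mean activation plus 3 SD, cut at about 130% in these data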
FLuc stim CS: firefly luciferase counter-screen for stimulation assays | P08659 | ATPlite luciferase biochemical, luminescence, 10 min; 0 = ATP-free wells, 1 = DMSO control | activation factor at 10 µM | 200,000 tested, under 10 active | AID 1027;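 active means luciferase activation factor, scaled between plate controls, of at least 2 with compound at 10 µM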
Target sequence (P08659 whole entry, looked up): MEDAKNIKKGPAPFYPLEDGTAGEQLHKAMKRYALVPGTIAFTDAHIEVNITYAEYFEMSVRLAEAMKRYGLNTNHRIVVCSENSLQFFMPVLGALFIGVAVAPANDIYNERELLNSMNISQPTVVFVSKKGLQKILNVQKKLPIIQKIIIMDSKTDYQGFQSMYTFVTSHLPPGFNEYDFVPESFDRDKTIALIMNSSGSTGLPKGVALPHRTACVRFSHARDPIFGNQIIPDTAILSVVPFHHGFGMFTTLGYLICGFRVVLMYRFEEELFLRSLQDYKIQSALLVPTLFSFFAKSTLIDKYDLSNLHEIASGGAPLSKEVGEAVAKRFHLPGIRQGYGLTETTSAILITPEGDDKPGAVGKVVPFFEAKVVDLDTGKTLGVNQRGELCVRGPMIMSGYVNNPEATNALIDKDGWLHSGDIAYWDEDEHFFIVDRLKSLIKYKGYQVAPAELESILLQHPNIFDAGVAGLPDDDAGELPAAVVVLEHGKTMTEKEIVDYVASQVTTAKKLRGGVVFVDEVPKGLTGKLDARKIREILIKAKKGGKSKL
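Assay system: Luciferase/luciferin detection reagent, cell-free biochemical luciferase assay / Also added: ATP substrate / Schedule: 10 min at ambient temperature / Measured by: luminescence measurement of luciferase light output / Benchmarks: low control with PBS replacing ATP, high control enzyme plus ATP without compound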
APP 5'UTR act: APP 5'UTR luciferase reporter activation; SH-SY5Y APP 5'UTR luciferase reporter, luminescence; zero percent = DMSO vehicle wells; activation, % at 2 µM; 190,000 tested, 1% active; AID 1276;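 active means activation above a set limit, based on mean plus 3 SD of controls, cut at about 140% in these data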
sdo1 growth: restores growth of sdo1-depleted yeast | 140,000 tested, 0.21% active | S. cerevisiae sdo1-depleted JHY4D growth rescue, OD600 30 h; stronger effect = higher value; pdr5 snq2 efflux-pump mutant strain | z-score at 10 µM;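 active means z-score above 3 at both the 24 hr and the 30 hr optical density reads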
NF-kB expr up: compounds increasing NF-kB expression in human neuronal cells. fold change at 12.5 µM. 190,000 tested, 1.6% active. NF-kB reporter expression; stronger effect = higher value; in the data active means fold change above about 3.3
FLuc inhib CS: inhibits firefly luciferase, flagging false hits in luciferase inhibition screens | P08659 | ATPLite firefly luciferase biochemical luminescence, 10 min | AID 1006 | 200,000 tested, 1.5% active | inhibition, % at 10 µM;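 active means inhibition above about 50% when tested at 10 µM, limit read from the data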
Each line names hits and unclear results; the compound was inactive in the other large screens. In the library only some 4.3% were active in any assay of this set; here they are far more common.

O=C(CCl)N(c1ccccc1)C1CCCCC1	none (no result: sdo1 growth)
Cc1ccc(C(=O)Oc2oc(-c3ccco3)nc2C=Nc2ccccc2)cc1	STAT1 act 139.4
COCC(C)NC(=O)C(C)Oc1ccccc1 (configuration not stated)	none
Cc1cc(C(=O)NCCC2=CCCCC2)ccc1[N+](=O)[O-]	STAT1 act 133 (no result: sdo1 growth)
CC(C)(C)c1ccc(-c2noc(CCC(N)=O)n2)cc1	none
O=C(NNC(=S)Nc1ccccc1)c1cccs1	STAT1 act 130
Cc1cc(C)n(CCN(C)C(=O)CCc2nnc(CCC3CCCCC3)o2)n1	STAT1 act 140 (no result: sdo1 growth)
CCOc1ccc(C(=O)COC(=O)CC)cc1	FLuc inhib CS 56
CCCC(=O)Nc1ccccc1NC(=O)c1ccc(OC(C)=O)cc1	none (no result: sdo1 growth)
c1c2c(cc3sc(N4CCOCC4)nc13)OCCO2	FLuc inhib CS 84
Cc1cccc(NC(=O)c2csnn2)n1	NF-kB expr up 13 (no result: sdo1 growth)
CC1CN(c2nc3ccccc3nc2C(C#N)C(=O)NCc2ccc3c(c2)OCO3)CC(C)O1 (configuration not stated)	none
CS(=O)(=O)N(Cc1ccc(Cl)cc1)c1ccc(C(=O)NCCSc2ccccn2)cc1	none
O=C(Nc1ccc(S(=O)(=O)Nc2ncccn2)cc1)c1cccnc1	STAT1 act 134.3
COc1ccc(C(=O)NCC(=O)OCC(=O)NCCC2=CCCCC2)cc1	none (no result: sdo1 growth)
Clc1nc(CN2CCCCC2)nc2sc3c(c12)CCCC3	NF-kB expr up 3.65 (no result: sdo1 growth)
O=C(CSc1nc(-c2ccco2)cc(C(F)(F)F)n1)NCCN1CCOCC1	none (no result: sdo1 growth)
CC(=O)NC(=S)Nc1ccc2oc(-c3cc(F)c(F)cc3Cl)nc2c1	APP 5'UTR act 170 (no result: sdo1 growth)
Cc1ccccc1OCc1nc2c3cnn(C)c3ncn2n1	STAT1 act 141
COC(=O)c1nn(-c2ccc3c(c2)OCO3)cc1O	none
CCOc1ccc2nc(SC(C)C(N)=O)[nH]c2c1 (configuration not stated)	none
O=[N+]([O-])c1cccc(CSc2nc3ccccc3[nH]2)c1	none
Cc1ccc(C(=O)N/N=C/C2=Cc3ccccc3OC2C)cc1 (configuration not stated)	none
COc1cccc(/C=N\NC(=O)c2cc(OCC(F)(F)F)ccc2OCC(F)(F)F)c1	none (no result: APP 5'UTR act)
Cc1cc(C)cc(-c2nc(-c3ccncc3)no2)c1	none
Cc1ccc(/C=N\Nc2nc3ccc(Cl)cc3[nH]2)o1	STAT1 act 136, NF-kB expr up 3.7
CCOC(=O)c1sc(=NC(=O)c2ccc(C)cc2)n(C)c1C	STAT1 act 139.2, NF-kB expr up 3.67 (no result: sdo1 growth)
CCOC(=O)c1cnc2ccc(C(=O)OC)cc2c1Nc1cccc(C(=O)O)c1	none (no result: sdo1 growth)
CN(C)/C=C/C(=O)c1cnc(-c2ccccc2Cl)s1	STAT1 act 139, NF-kB expr up 3.5 (no result: sdo1 growth)
Cn1c(NC(=O)CCC2CCCCC2)cc(=O)n(C)c1=O	STAT1 act 148, NF-kB expr up 3.8
COc1ccc(N(CC(O)Cn2c(C)nc3ccccc32)S(=O)(=O)c2ccccc2)cc1 (configuration not stated)	none
Cn1cccc1/C=C1\Cc2ccccc2C1=O	STAT1 act 140, APP 5'UTR act 184, NF-kB expr up 7.2, FLuc inhib CS 58 (no result: sdo1 growth)
Cc1nc2c(C#N)cnn2c2c1CCN2CC1CCCO1 (configuration not stated)	none (no result: sdo1 growth)
C=CCOC(=O)C1=C[C@@H](c2ccc(Br)cc2)C[C@@H](OCc2ccc(CO)cc2)O1	none (no result: sdo1 growth)
Nc1ccccc1-c1nc2ccccc2s1	STAT1 act 144 (no result: sdo1 growth)
CC(=O)n1cc([C@H]2C=C(C(=O)N3CCN(Cc4ccc5c(c4)OCO5)CC3)O[C@@H](OCCCCO)C2)c2ccccc21	none (no result: sdo1 growth)
Cc1ccc(C2C(C#N)=C(N)N(c3cccnc3)C3=C2C(=O)CCC3)c(C)c1 (configuration not stated)	none (no result: sdo1 growth)
Cn1c(-c2cccc3ccccc23)n[nH]c1=S	none
COc1cc(CCC(=O)OCC(=O)Nc2c(C)cc(C)cc2C)cc(OC)c1OC	none
CCOc1cc(C(=O)Nc2cc(C)ccn2)cc(OCC)c1OCC	none
CCCC(=O)Nc1nc2ccc(OCC)cc2s1	STAT1 act 149.6, NF-kB expr up 4.34
CC(=NC1CCCC1)c1c(C)[nH]n(-c2nc3ccccc3s2)c1=O	STAT1 act 142
O=C1CCCc2[nH]nc(-c3cccnc3)c21	none
COc1ccc(/C=C/C(=O)c2ccccn2)cc1	FLuc inhib CS 96 (no result: sdo1 growth)
CCOC(=O)c1c(N)sc(C(=O)Nc2ccccc2)c1C	APP 5'UTR act 222, NF-kB expr up 7.1, FLuc inhib CS 84 (no result: sdo1 growth)
COc1ccc(Br)cc1-c1nc(CCl)cs1	none (no result: sdo1 growth)
CC(C)N=c1scc(-c2ccco2)n1/N=C/c1ccc(O)c(O)c1	NF-kB expr up 9.56
COC(=O)C(C)N1C(=O)S/C(=C/c2cc(C)n(C(C)C)c2C)C1=O (configuration not stated)	STAT1 act 138, FLuc inhib CS 51
CCn1c(C)nc2cc(C(=O)N/N=C/c3cccc(O)c3O)ccc21	FLuc inhib CS 66 (no result: sdo1 growth)
CSc1nc2ccc3nc(NC(=O)c4ccc(C)cc4)sc3c2s1	none
Clc1nc(CN2CCOCC2)nc2sc3c(c12)CCC3	none (no result: sdo1 growth)
c1coc(-c2nnc(-c3cccs3)o2)c1	none
O=C(NNC1=NS(=O)(=O)c2ccccc21)c1ccc(Cl)cc1	FLuc inhib CS 84 (no result: sdo1 growth)
O=C(NC(=S)Nc1cccnc1)c1cccs1	none (no result: sdo1 growth)
CCOc1ccc2nc(NC(=O)c3cccnc3)sc2c1	STAT1 act 132.5, FLuc inhib CS 60.1
O=c1oc2ccc(Br)cc2cc1-c1nc2ccccc2o1	none
CCOC(=O)c1ccc(-c2ccc(CO)o2)cc1	STAT1 act 128.7
O=[N+]([O-])c1cc(S(=O)(=O)N2CCCCCC2)ccc1Cl	none (no result: sdo1 growth)
Cc1ccc(OCCn2cnc3ccccc3c2=O)c([N+](=O)[O-])c1	STAT1 act 136
O=C(/C=C/c1cccc(Oc2ccccc2)c1)N1CCOCC1	STAT1 act 139, APP 5'UTR act 145 (no result: sdo1 growth)
Cn1c(=O)c(C(=O)Nc2cnccn2)c(O)c2ccccc21	none (no result: STAT1 act, APP 5'UTR act, sdo1 growth, NF-kB expr up)
C=CCc1cc(OC)ccc1OCCOCCN1CCc2ccccc2C1	none (no result: sdo1 growth)
CNC(=O)c1cccc(N2CCCC2=O)c1	none
